Data taken from ChEMBL document CHEMBL4385596, “Fragment-Based Discovery of a Qualified Hit Targeting the Latency-Associated Nuclear Antigen of the Oncogenic Kaposi's Sarcoma-Associated Herpesvirus/Human Herpesvirus 8” (J Med Chem, 2019).
Calls of active or inactive are those of the source. No cut-off for these calls is given here.

Assays:
[1] = Binding affinity to fluorescent labelled LBS2 DNA (unknown origin) by fluorescence polarization assay
Summary of the method: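 Fixed concentration of His-tagged oligomerization-deficient LANA DBD mutant (aa1008-1146, 200 nM final) was pre-incubated 60 min with compound. Fluorescein-labelled LBS2 (10 nM final) was then added and incubated 90 min. Buffer was 10 mM HEPES, 150 mM NaCl, 0.005% Tween20, 5% DMSO. Polarization was read at ex 485/em 520 nm. Runs were done with and without LANA to exclude DNA or quenching interference. Duplicates, two independent experiments.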

[2] = system: ORF 73 (Human herpesvirus 8), O40947 [UNDEFINED MUTATION]; experiment: (§1) Inhibition of fluorescent labelled LBS2 DNA binding to human herpesvirus 8 C-terminal His-tagged LANA oligomerization deficient mutant DBD (1008 to 1146 residues) expressed in Escherichia coli BL21 (DE3) at 1 mM preincubated for 60 mins followed by fluorescent labelled LBS2 addition and measured after 90 mins by fluorescence polarization assay relative to control; conditions: Human gammaherpesvirus 8
Summary of the method: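 Single-concentration FP competition assay (1 mM or 500 µM compound). LANA DBD mutant (200 nM final) pre-incubated with compound for 60 min, then fluorescein-labelled LBS2 (10 nM final) added and incubated 90 min. Buffer was HEPES/NaCl/Tween20 with 5% DMSO. Read at excitation 485 nm, emission 520 nm. Percent inhibition from duplicates in two independent experiments.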

ORF 73 [3] = molecular target: T1, ORF 73 (Human herpesvirus 8, UniProt O40947); experiment: as §1, with “(DE3)” for “(DE3) at 1 mM”, “assay” for “assay relative to control”; set-up: species or system Human gammaherpesvirus 8
Summary of the method: (§2)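 FP competition assay. His-tagged LANA DBD mutant (200 nM final) pre-incubated with serially varied compound for 60 min. Fluorescein-labelled LBS1, LBS2 or LBS3 (10 nM final) then added and incubated 90 min. Buffer was 10 mM HEPES, 150 mM NaCl, 0.005% Tween20 with 5% DMSO. Read at excitation 485 nm, emission 520 nm. Duplicates in two independent experiments. Runs without LANA checked for interference. IC50 derived from dose-response.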

[4] = system: ORF 73 (Human herpesvirus 8), O40947 [UNDEFINED MUTATION]; experiment: Binding affinity to human herpesvirus 8 C-terminal His-tagged LANA oligomerization deficient mutant DBD (1008 to 1146 residues) expressed in Escherichia coli BL21 (DE3) at 1 mM by STD-NMR analysis; conditions: Human gammaherpesvirus 8
Summary of the method: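 STD NMR at 298 K, 500 MHz. Ligand at 1 mM final (40-fold excess) over LANA DBD mutant at 25 µM final. On-resonance irradiation at 0 ppm, off-resonance at -40 ppm. STD effect (I/I0) calculated per ligand proton. A free-compound control spectrum was recorded to check for artefacts.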

ORF 73 [5] = molecular target: T1, ORF 73; experiment: (§3) Inhibition of fluorescent labelled LBS3 DNA binding to human herpesvirus 8 C-terminal His-tagged LANA oligomerization deficient mutant DBD (1008 to 1146 residues) expressed in Escherichia coli BL21 (DE3) preincubated for 60 mins followed by fluorescent labelled LBS2 addition and measured after 90 mins by fluorescence polarization assay; set-up: species or system Human gammaherpesvirus 8; summary of the method: as §2
ORF 73 [6] = molecular target: T1, ORF 73; experiment: (§4) Inhibition of 5'-Dy682-labelled LBS1 DNA binding to human herpesvirus 8 C-terminal His-tagged LANA oligomerization deficient mutant DBD (1008 to 1146 residues) expressed in Escherichia coli BL21 (DE3) preincubated for 1 hr followed by 5'-Dy682-labelled LBS1 DNA addition and measured after 30 mins by electrophoretic mobility shift assay; set-up: species or system Human gammaherpesvirus 8
Summary of the method: (§5)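 Native-gel EMSA. LANA DBD mutant (200 nM final) pre-incubated with compound for 1 h at RT in the dark, then Dy-682-labelled LBS1 probe (20 nM) added. Complex and free-probe band intensities normalised to 0–100% inhibition. Run in duplicate; purified GST served as control.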

[7] = system: ORF 73 (Human herpesvirus 8), O40947 [UNDEFINED MUTATION]; experiment: as §4, with “(DE3) at 500 uM” for “(DE3)”; conditions: Human gammaherpesvirus 8; summary of the method: as §5
ORF 73 [8] = molecular target: T1, ORF 73; experiment: as §3, with “LBS1” for “LBS3”; set-up: species or system Human gammaherpesvirus 8; summary of the method: as §2
[9] = system: ORF 73 (Human herpesvirus 8), O40947 [UNDEFINED MUTATION]; experiment: as §4, with “of 5'-Dy682-labelled LBS1/LBS2 DNA binding” for “of 5'-Dy682-labelled LBS1 DNA binding”, “BL21 (DE3) at 500 uM preincubated for” for “BL21 (DE3) preincubated for”; conditions: Human gammaherpesvirus 8
Summary of the method: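 Native-gel EMSA with a longer Dy-682-labelled probe carrying both LBS1 and LBS2 (20 nM). LANA DBD mutant (200 nM) pre-incubated with compound (500 µM) for 1 h at RT in the dark. Buffer was Tris-HCl pH 7.5 with KCl, MgCl2, DTT, EDTA, glycerol, Tween20, BSA and poly(dI-dC). Band intensities normalised to percent inhibition. Run in duplicate; GST served as control.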

ORF 73 [10] = molecular target: T1, ORF 73; experiment: Binding affinity to human herpesvirus human herpesvirus 8 C-terminal His-tagged LANA oligomerization deficient mutant DBD (1008 to 1146 residues) expressed in Escherichia coli BL21 (DE3) by microscale thermophoresis assay; set-up: species or system Human gammaherpesvirus 8
Summary of the method: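 His-tagged LANA DBD mutant labelled with a RED-tris NTA His-tag dye, used at 50 nM. Ligand titrated in a dose-response series starting at 1 mM. Buffer was 10 mM HEPES, 150 mM NaCl, 2 mM DTT, 0.005% Tween20 with 5% DMSO. KD derived from thermophoresis.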

[11] = Inhibition of 5'-Dy682-labelled LBS1 DNA binding to GST-tagged LANA C-terminal domain (934 to 1162 residues) preincubated for 1 hr followed by 5'-Dy682-labelled LBS1 DNA addition and measured after 30 mins by electrophoretic mobility shift assay; set-up: species or system Human gammaherpesvirus 8
Summary of the method: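 Dose-dependent native-gel EMSA used Dy-682-labelled LBS1 probe with wild-type LANA CTD (aa934-1162). Protein was incubated with compound for 1 h at RT in the dark. IC50 was calculated from band intensities.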

Human gammaherpesvirus 8 [12] = experiment: Binding affinity to wild-type human herpesvirus 8 GST-tagged LANA C-terminal domain (934 to 1162 residues) assessed as change in melting temperature at 500 uM by differential scanning fluorimetry
Summary of the method: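 Thermal shift (DSF) used wild-type LANA C-terminal domain (aa934-1162) at 20 µM final and compound at 500 µM final. Buffer was 10 mM PBS pH 7.4, 5% DMSO, 0.05% Tween20. Melting was run in a real-time PCR instrument, and the change in denaturation temperature (TM) was recorded.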

Human gammaherpesvirus 8 [13] = experiment: Binding affinity to wild-type human herpesvirus 8 His-tagged LANA C-terminal domain (934 to 1162 residues) at 500 uM by surface plasmon resonance analysis

Row | SMILES | Activity [1] | inhibition [2] [%] | IC50 (ORF 73 [3]; read-out: IC50) [µM] | also measured
1 | O=C(O)c1cccc(-n2ccnn2)c1 | inactive | 98 |  | 
2 | O=C(O)c1ccc(-c2cn(-c3ccc(O)cc3)nn2)cc1 | inactive |  | 52 | 
3 | O=C(O)c1ccc(-n2ccnc2)cc1 | inactive | 13 |  | 
4 | O=[N+]([O-])c1ccccc1-n1ccnc1 | inactive | 74 |  | 
5 | Oc1ccccc1-n1ccnc1 | inactive | 51 |  | 
6 | O=C(O)c1ccc(-c2cn(-c3cccnc3)nn2)cc1 | inactive |  | 17 | Activity [4]: Active; IC50 (ORF 73 [5]): 19 µM; IC50 (ORF 73 [6]): 426 µM; inhibition [7]: Active; IC50 (ORF 73 [8]): 20 µM; inhibition [9]: Active; Kd (ORF 73 [10]): 23 µM; IC50 [11]: 435 µM
7 | O=C(O)c1ccccc1-n1ccnc1 |  | 50 | 333 | 
8 | COc1ccccc1-n1ccnc1 | inactive | 15 |  | 
9 | O=[N+]([O-])c1cccc(-n2ccnc2)c1 | inactive | 21 |  | 
10 | Nc1ccc(-n2cc(-c3ccc(C(=O)O)cc3)nn2)cc1 | inactive |  | 19 | 
11 | O=C(O)c1cccc(-n2ccnc2)c1 | inactive | 19 |  | 
12 | O=C(O)c1ccc(-n2cc(-c3ccc(CO)cc3)nn2)cc1 | inactive |  | 27 | 
13 | CC(=O)OCc1cn(-c2ccc(C(=O)O)cc2)nn1 | inactive |  |  | IC50 (ORF 73 [3]): Not Active
14 | O=C(O)c1ccc(-n2cc(-c3cccc(NCCN4CCOCC4)c3)nn2)cc1 | inactive |  |  | IC50 (ORF 73 [3]): Not Active
15 | O=C(O)c1ccccc1-n1cc(-c2ccccc2)nn1 | inactive | 13 |  | 
16 | COCc1cn(-c2ccc(C(=O)OC)cc2)nn1 | inactive |  | 237 | 
17 | Nc1ccccc1-c1cn(-c2ccc(C(=O)O)cc2)nn1 | inactive |  | 28 | IC50 (ORF 73 [5]): 26 µM; inhibition [7]: Active; IC50 (ORF 73 [8]): 25 µM; inhibition [9]: Active
18 | O=C(O)c1cccc(-n2cc(-c3ccccc3)nn2)c1 | inactive | 43 |  | 
19 | Nc1ccccc1-n1ccnc1 | inactive | 25 |  | ΔTm (Human gammaherpesvirus 8 [12]): -1.8 °C; Activity (Human gammaherpesvirus 8 [13]): 15.7 RU
20 | Cc1cn(-c2ccccc2N)cn1 | inactive | 91 |  | 
21 | Nc1cccc(-c2cn(-c3ccc(C(=O)O)cc3)nn2)c1 | inactive |  | 109 | IC50 (ORF 73 [5]): 106 µM; inhibition [7]: inactive; IC50 (ORF 73 [8]): 136 µM; inhibition [9]: inactive
22 | COC(=O)c1cn(-c2ccc(C(=O)O)cc2)nn1 | inactive |  | 163 | 
23 | CC(=O)Nc1ccccc1-n1ccnc1 | inactive | 32 |  | 
